Rows were chosen to be rich in hits. Some 1.9% of all compounds tested hit in one or more screens of this group.
UCH37 DUB inh – inhibitors of human UCH37 deubiquitinase, primary screen, biochemical, Ub-AMC cleavage, fluorescence | inhibition, % (test concentration not listed) | AID 588478, 2011 | purified proteasome/UCH37 | Ubiquitin carboxyl-terminal hydrolase isozyme L5 (Homo sapiens), Q9Y5K5 | actives 0.33% (n = 330,000);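 active = mean inhibition over replicate wells above about 20%, limit read from the data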
Target sequence (Q9Y5K5 whole entry, looked up): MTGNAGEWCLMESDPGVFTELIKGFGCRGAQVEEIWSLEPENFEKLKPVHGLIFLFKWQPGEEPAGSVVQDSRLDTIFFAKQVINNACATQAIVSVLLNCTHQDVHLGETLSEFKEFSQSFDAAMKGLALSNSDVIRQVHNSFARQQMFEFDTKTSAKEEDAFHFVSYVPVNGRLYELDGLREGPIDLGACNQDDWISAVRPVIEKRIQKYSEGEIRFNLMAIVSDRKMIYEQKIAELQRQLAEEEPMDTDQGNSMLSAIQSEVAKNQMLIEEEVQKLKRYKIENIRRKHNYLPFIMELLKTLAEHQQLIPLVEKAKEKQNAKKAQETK
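System: Proteasome-associated human UCH37 deubiquitinase; Input: 0.15 nM proteasome in added enzyme buffer; Also added: Ub-AMC substrate from 1 µM stock; Incubation: 30 min compound-proteasome preincubation then 25 min substrate reaction, room temperature; Detection: fluorescence, ex 355 nm, em 460 nm; Read-out: % inhibition of Ub-AMC cleavage fluorescence; Benchmarks: no-proteasome and no-compound wells.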
beta cell repl – inducers of MIN6 beta-cell proliferation, primary screen, ATP luminescence, uHTS; actives 0.29% (n = 330,000); AID 2380, 2010; proliferation, % at 10 µM; MIN6 cells proliferation, ATPlite luminescence, 48 h; cells starved in 0.2% serum; 100% = growth in 10% serum;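 active = compounds whose signal lies at least 3.5 SD above the mean of all wells on their plate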
Rev-erbA mod – modulators of Rev-erb alpha DNA binding, primary screen, biochemical, FITC-DNA, fluorescence polarization, uHTS; actives 0.79% (n = 370,000); activity, % at 10 µM; Nuclear receptor subfamily 1 group D member 1 (Homo sapiens), P20393; Rev-erbα–FITC-DNA binding, 90 min;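 active = activity above about 14%, limit read from the data; passing the limit was not always enough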
Rce1 inhib – yeast Rce1p protease inhibitors, primary screen, biochemical, fluorescence, cell-free homogeneous; CAAX prenyl protease 2 (Saccharomyces cerevisiae (strain ATCC 204508 / S288c)), Q03530; yeast membranes, quenched prenylated peptide cleavage fluorescence; calls only; actives 0.27% (n = 290,000);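 active = fall in fluorescence gain of 50% or more versus controls, with final raw signal at or below 3038400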
Target sequence (Q03530 whole entry, looked up): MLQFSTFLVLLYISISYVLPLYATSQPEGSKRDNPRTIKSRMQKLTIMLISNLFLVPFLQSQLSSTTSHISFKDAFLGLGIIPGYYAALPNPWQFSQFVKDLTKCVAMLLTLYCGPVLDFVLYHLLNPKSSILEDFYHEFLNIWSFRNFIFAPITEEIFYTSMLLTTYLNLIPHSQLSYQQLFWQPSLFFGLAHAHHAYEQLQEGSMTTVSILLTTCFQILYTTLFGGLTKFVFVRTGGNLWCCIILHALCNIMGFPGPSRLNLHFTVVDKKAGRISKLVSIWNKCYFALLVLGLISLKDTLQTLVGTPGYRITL
PG9 Ab binder – binders of HIV-1 gp120 antibody PG9, primary screen, biochemical, TR-FRET | HIV-1 gp120 / PG9 antibody interaction | TR-FRET gp120-PG9 antibody binding | inhibition, % at 6.7 µM | actives 0.43% (n = 360,000) | AID 624416, 2012; in the data active = inhibition above about 8.5%
Yeast superoxide – reduction of superoxide in aged yeast, primary screen, HTS | S. cerevisiae aged cells, superoxide DHE fluorescence; stronger effect = lower value | superoxide response (% of plate mean), % at 10 µM | actives 0.18% (n = 330,000);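 active = superoxide response under a set limit, about three screen SD below normal, cut at about 65% in these data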;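 note: yeast aged for seven days with compound at 30 °C before DHE staining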
PG9 bind confirm – binders of anti-gp120 antibody PG9, confirmation, biochemical, TR-FRET; shares compounds with PG9 Ab binder; TR-FRET PG9 antibody binding; inhibition, % at 6.7 µM; actives 90% (n = 1,500); AID 651571, 2012; in the data active = inhibition above about 9%
PGV04 Ab binding – binders of control antibody PGV04, counter-screen for PG9 antibody binder project, biochemical, TR-FRET, distinct HIV envelope site | shares compounds with PG9 Ab binder | actives 95% (n = 1,500) | inhibition, % at 6.7 µM | TR-FRET PGV04 antibody-gp120 binding; in the data active = inhibition above about 9.5%
NR1D1 mod conf – modulators of Rev-erb alpha DNA binding, confirmation, biochemical, FITC-DNA, fluorescence polarization, single point; shares compounds with Rev-erbA mod; 90 min; activation, % at 25 µM; actives 61% (n = 3,000);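 active = activation at or above a set limit, or at least 3 SD above the negative control mean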
RORg DNA counter – modulation of RORgamma DNA binding, dose response, counter-screen for Rev-erb alpha modulator project, biochemical, fluorescence polarization, FITC-DNA; shares compounds with Rev-erbA mod; purified RORgamma protein-FITC-DNA binding; IC50, µM; actives 8% (n = 910); AID 1259320, 2017;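 active = Compounds whose fitted half-maximal concentration for disrupting protein-DNA binding is below 10 micromolar; the record names Rev-erb in its text, so the target is in doubt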
Of the large screens only hits and unclear results are named; the others gave an inactive call (follow-up assays come after a bar, where shown).

CCOC(=O)c1c(NC(=O)COC(=O)CCOc2ccc(OCC)cc2)sc(C(=O)N(C)C)c1C	none (no result: Rev-erbA mod, PG9 Ab binder)
CCNc1nc(Cl)nc(-c2cn(-c3ccccc3)c3ccccc23)n1	Rev-erbA mod 42.0, PG9 Ab binder 10.7 | PG9 bind confirm 9.0 | PGV04 Ab binding 9.4 | NR1D1 mod conf inactive
Cc1ccc(-c2nc3ncccc3o2)cc1NC(=O)c1cc2ccccc2o1	Rev-erbA mod 18.9, PG9 Ab binder 8.9 | PG9 bind confirm 11.8 | PGV04 Ab binding 34.7 | NR1D1 mod conf inactive
CCOC(=O)c1c(N=CN(C)C)sc(C)c1C	none (no result: beta cell repl, Rev-erbA mod, Rce1 inhib, PG9 Ab binder, Yeast superoxide)
N#C/C(C(=O)NCc1ccco1)=C1/SC=C(c2ccccc2)N1c1ccccc1	Rev-erbA mod 38, PG9 Ab binder 41 | PG9 bind confirm 42 | PGV04 Ab binding 59 | NR1D1 mod conf 30
CCCn1c(=O)c(-c2nc3ccccc3[nH]2)c(O)c2ccccc21	Rev-erbA mod 26.5, PG9 Ab binder 50.0 | PG9 bind confirm 61.9 | PGV04 Ab binding 70.9 | NR1D1 mod conf inactive
Cc1onc(-c2ccccc2)c1C(=O)Nc1nc(-c2cc(F)ccc2F)cs1	Rev-erbA mod 54.8, PG9 Ab binder 51.8 | PG9 bind confirm 49.9 | PGV04 Ab binding 64.6 | NR1D1 mod conf 64.8 | RORg DNA counter inactive
COc1cc(NC(=O)c2ccc(-c3ccc(Br)cc3)o2)ccc1NC(=O)C(C)C	Rev-erbA mod 36.9, PG9 Ab binder 21.8 | PG9 bind confirm 40.9 | PGV04 Ab binding 29.8 | NR1D1 mod conf inactive
Cc1ccc(C)c(Cn2c(=O)n(CCCC(=O)NCc3ccco3)c(=O)c3sccc32)c1	Rev-erbA mod 18.4, PG9 Ab binder 18.0 (no result: Rce1 inhib) | PG9 bind confirm 20.9 | PGV04 Ab binding 29.0 | NR1D1 mod conf inactive
CSc1nc(C)cc(C)c1C#N	none
CCOc1ccc(-n2c(=O)c3sccc3n(CC(=O)Nc3cccc(OC)c3)c2=O)cc1	Rev-erbA mod 31.3, PG9 Ab binder 24.4 | PG9 bind confirm 25.6 | PGV04 Ab binding 42.8 | NR1D1 mod conf 27.4
Cc1cccc2cc(C#N)c(SCC(=O)N3CC(=O)Nc4ccccc43)nc12	Rev-erbA mod 89.7, PG9 Ab binder 30.5 | PG9 bind confirm 46.1 | PGV04 Ab binding 74.5 | NR1D1 mod conf 66.9 | RORg DNA counter inactive
Cc1cccc(NC(=O)CSc2ncnc3c2oc2ccccc23)c1	Rev-erbA mod 601, PG9 Ab binder 66 | PG9 bind confirm inactive | PGV04 Ab binding 47 | NR1D1 mod conf 631 | RORg DNA counter 1
O=C(Nc1scc(-c2ccc(F)cc2)c1C(=O)O)c1ccco1	none
CC(=NNC(=O)c1c([N+](=O)[O-])c(C)nn1C)c1ccc(NC(=O)c2ccc(C)o2)cc1	none (no result: beta cell repl, Rev-erbA mod, Rce1 inhib, PG9 Ab binder, Yeast superoxide)
Cc1cc(-c2cccc(Br)c2)c(C#N)c(N)n1	Rev-erbA mod 21.3, PG9 Ab binder 33.5 | PG9 bind confirm 37.9 | PGV04 Ab binding 61.3 | NR1D1 mod conf inactive
Cn1c(NN=C2CCCc3ccccc32)nc2c1c(=O)n(Cc1ccc(F)cc1)c(=O)n2C	none (no result: beta cell repl, Rev-erbA mod, Rce1 inhib, PG9 Ab binder, Yeast superoxide)
O=C(NN=C/C=C/c1cccc([N+](=O)[O-])c1)c1ccncc1	none (no result: beta cell repl, Rev-erbA mod, Rce1 inhib, PG9 Ab binder, Yeast superoxide)
Cc1ccccc1CC(=O)Nc1ccc2c(C)cc(=O)oc2c1	none
Cc1ccccc1OCC(=O)OC(C)C(=O)NC1CCCC1 (stereo not given)	none (no result: Rce1 inhib)
CCc1nc(SCC(=O)Nc2ccc3c(c2)OCCO3)c2oc3ccccc3c2n1	Rev-erbA mod 172.3, PG9 Ab binder 50.5 | PG9 bind confirm 67.6 | PGV04 Ab binding 83.5 | NR1D1 mod conf 168.5 | RORg DNA counter inactive
CC(=O)c1c(C)[nH]c(C(=O)Nc2cc(C)ccc2C)c1C	none
CCOC(=O)c1sc(=NC(=O)c2ccco2)n(C)c1C	none
COc1cc(OC)cc(-c2c(C#Cc3ccsc3)c3cc(-c4ccc(OC)c(OC)c4)ccc3n2C)c1	none (no result: Rce1 inhib)
C=CCNC(=O)c1ccc(Cn2c(=S)[nH]c3cc4c(cc3c2=O)OCO4)cc1	Rev-erbA mod 58.4, PG9 Ab binder 23.4 | PG9 bind confirm 15.6 | PGV04 Ab binding 31.4 | NR1D1 mod conf 64.3 | RORg DNA counter inactive
Cc1ccccc1CNc1ncnc2cc(Cl)ccc12	Rev-erbA mod 238.9, PG9 Ab binder 90.1 | PG9 bind confirm 90.5 | PGV04 Ab binding 95.8 | NR1D1 mod conf 189.5 | RORg DNA counter 2.13
N=C1C(c2nc3ccccc3s2)=C(O)CN1NC(=O)c1c[nH]c2ccccc12	Rev-erbA mod 31.8, PG9 Ab binder 12.3 (no result: UCH37 DUB inh) | PG9 bind confirm 21.9 | PGV04 Ab binding 39.1 | NR1D1 mod conf 51.3 | RORg DNA counter inactive
COc1ccccc1NC(=O)COC(=O)c1ccc2c(c1)OCCO2	Rev-erbA mod 22.4, PG9 Ab binder 11.3 (no result: Rce1 inhib) | PG9 bind confirm inactive | PGV04 Ab binding 10.4 | NR1D1 mod conf 32.1 | RORg DNA counter inactive
CCOC(=O)CSc1nc2cc(OCC)ccc2cc1C#N	Rev-erbA mod 82.9, PG9 Ab binder 27.9 | PG9 bind confirm 37.6 | PGV04 Ab binding 58.2 | NR1D1 mod conf 72.1 | RORg DNA counter inactive
CN(C)c1ccnc(-n2cccc2C=NOCc2ccc(F)cc2Cl)c1C#N	none (no result: beta cell repl, Rev-erbA mod, Rce1 inhib, PG9 Ab binder, Yeast superoxide)
CCOc1ccccc1CNC(=O)C1CCN(c2nnc(C)c3c(C)n(-c4ccc(C)cc4)nc23)CC1	Rev-erbA mod 44.1, PG9 Ab binder 9.3 (no result: UCH37 DUB inh) | PG9 bind confirm 12.4 | PGV04 Ab binding 33.1 | NR1D1 mod conf 33.8 | RORg DNA counter inactive
CC(=NNC(=O)CNc1cccc(C(F)(F)F)c1)c1ccc(Br)cc1	none (no result: beta cell repl, Rev-erbA mod, Rce1 inhib, PG9 Ab binder, Yeast superoxide)
